The structures appear in SMILES notation. Converted amounts (≈) assume the structure as drawn.

What all share (assay type): functional
For experiment [1], the system named is Candida albicans. Put plainly: Antifungal activity against Candida albicans IHEM 374 at 0.1 mg/uL per disc after 24 hrs by disc diffusion test.
Experiment [2] has as its system Fusarium solani. Put plainly: Antifungal activity against Fusarium solani CBS 230.34 at 0.1 mg/uL per disc after 48 hrs by disc diffusion test.
Experiment [3] can be described thus: Antifungal activity against Rhodotorula bogoriensis MUCL 11796 at 0.1 mg/uL per disc after 24 hrs by disc diffusion test.
Experiment [4] concerns Aspergillus flavus. Put plainly: Antifungal activity against Aspergillus flavus ATCC 44310 at 0.1 mg/uL per disc after 48 hrs by disc diffusion test.
Experiment [5] in a line: Antifungal activity against Rhodotorula bogoriensis MUCL 11796 after 24 hrs by microdilution method. A digest of the protocol: (§1)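 Broth microdilution used stock inocula in saline at 0.5 McFarland. A log2 dilution series (0–500 mg/L) was made in double-concentration RPMI-1640 with glutamine and a pH indicator, without bicarbonate. Plates were incubated at 37 °C without agitation: C. albicans and R. bogoriensis 24 h, A. flavus 48 h, F. solani 72 h. Absorbance was read at 530 nm to give the MIC.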

Experiment [6] concerns Candida albicans. Description: Antifungal activity against Candida albicans IHEM 374 after 24 hrs by microdilution method. The following applies: IHEM 374, 24 h. In outline: as §1
The subject of experiment [7] is Aspergillus flavus. Description: Antifungal activity against Aspergillus flavus ATCC 44310 after 48 to 72 hrs by microdilution method. In outline:
as §1

In experiment [8] the test system is Fusarium solani. Description: Antifungal activity against Fusarium solani CBS 230.34 after 48 to 72 hrs by microdilution method. In outline:
as §1

Regarding `Clc1ccc(CNCCCCOc2ccc3ncccc3c2)cc1`, the “diameter of the inhibition zone (DIZ)” value in experiment [1], in experiment [2] and in experiment [4] was 0 mm each time. The same compound had an inhibition zone (IZ) in experiment [3] of 0 mm.

In the case of `CCN(CC)CCCCOc1cccc2ncccc12`, the “diameter of the inhibition zone (DIZ)” value in experiment [1], in experiment [2] and in experiment [4] was 0 mm in each case. Also, the inhibition zone (IZ) in experiment [3] came out at 0 mm.

Regarding `Clc1ccc(CNCCCCOc2ccc(Cl)c3cccnc23)cc1`, the “diameter of the inhibition zone (DIZ)” value in experiment [1] was determined as 8 mm; in experiment [2] it was 0 mm; in experiment [4], 0 mm. In experiment [3], this compound registered an inhibition zone (IZ) of 30 mm.

As to `CCN(CC)CCC(C)COc1cccc2cccnc12` (centres undefined), the “diameter of the inhibition zone (DIZ)” value in experiment [1], in experiment [2] and in experiment [4] was 0 mm throughout. Further, the inhibition zone (IZ) in experiment [3] came out at 0 mm.

`CC(CCNCc1ccc(Cl)cc1)COc1c(I)cc(I)c2cccnc12` (centres undefined): the “diameter of the inhibition zone (DIZ)” value was determined as 7 mm in experiment [1], 0 mm in experiment [2] and 0 mm in experiment [4]. The inhibition zone (IZ) in experiment [3] came out at 10 mm.

Take `CCN(CC)CCCCOc1ccc2ncccc2c1`: the “diameter of the inhibition zone (DIZ)” value in experiment [1], in experiment [2] and in experiment [4] was 0 mm throughout. Besides, in experiment [3], the inhibition zone (IZ) came to 0 mm.

In the case of `CCN(CC)CCCCOc1ccc(Cl)c2cccnc12`, the “diameter of the inhibition zone (DIZ)” value is 12 mm in experiment [1], 0 mm in experiment [2] and 0 mm in experiment [4]. In addition, in experiment [3], the inhibition zone (IZ) turned out to be 0 mm.

For `CC(CCNCc1ccc(Cl)cc1)COc1cccc2cccnc12` (centres undefined), the “diameter of the inhibition zone (DIZ)” value in experiment [1], in experiment [2] and in experiment [4] was 0 mm each time. The compound also came in with an inhibition zone (IZ) in experiment [3] of 15 mm.

For `Clc1ccc(CNCCCCOc2cccc3ncccc23)cc1`, the “diameter of the inhibition zone (DIZ)” value in experiment [1], in experiment [2] and in experiment [4] was 0 mm in each case. In experiment [3], this compound yielded an inhibition zone (IZ) of 0 mm.

Consider `CCN(CC)CCC(C)COc1c(I)cc(I)c2cccnc12` (centres undefined), for which the entries for the “diameter of the inhibition zone (DIZ)” value in experiment [1], in experiment [2] and in experiment [4] were 12 mm, 0 mm and 7 mm, respectively. The inhibition zone (IZ) in experiment [3] was determined as 26 mm. In addition, the minimal inhibitory concentration (MIC) is 0.5 µg/mL (≈ 0.929 µM) in experiment [5], 0.5 µg/mL (≈ 0.929 µM) in experiment [6] and 4 µg/mL (≈ 7.43 µM) in experiment [7].

For the compound `CCN(CC)CCC(C)COc1c(I)cc(Cl)c2cccnc12` (centres undefined), the entries for the “diameter of the inhibition zone (DIZ)” value in experiment [1], in experiment [2] and in experiment [4] were 7 mm, 0 mm and 10 mm, respectively. Moreover, the inhibition zone (IZ) in experiment [3] was found to be 30 mm. Further, the MIC was determined as 0.25 µg/mL (≈ 0.56 µM) in experiment [5], 4 µg/mL (≈ 8.95 µM) in experiment [6] and 4 µg/mL (≈ 8.95 µM) in experiment [7].

For the compound `CC(CCNCc1ccc(Cl)cc1)COc1cccc2ncccc12` (centres undefined), the “diameter of the inhibition zone (DIZ)” value in experiment [1], in experiment [2] and in experiment [4] was 0 mm each time. In addition, the inhibition zone (IZ) in experiment [3] turned out to be 7 mm.

For `CCN(CC)CCC(C)COc1c(Cl)cc(Cl)c2cccnc12` (centres undefined), the results for the “diameter of the inhibition zone (DIZ)” value in experiment [1], in experiment [2] and in experiment [4] were 10 mm, 0 mm and 12 mm, respectively. In experiment [3], this compound gave an inhibition zone (IZ) of 32 mm. Also, the minimum inhibitory concentration (MIC) in experiment [5] was 0.25 µg/mL (≈ 0.704 µM); in experiment [6], 0.5 µg/mL (≈ 1.41 µM); in experiment [7], 0.5 µg/mL (≈ 1.41 µM).

Take `CCN(CC)CCCCOc1cccc2cccnc12`: the “diameter of the inhibition zone (DIZ)” value in experiment [1], in experiment [2] and in experiment [4] was 0 mm in each case. The inhibition zone (IZ) in experiment [3] worked out at 0 mm.

As for `CCN(CC)CCC(C)COc1c(Cl)cc(Cl)c2ccc(C)nc12` (centres undefined), the “diameter of the inhibition zone (DIZ)” value in experiment [1] worked out at 20 mm; in experiment [2] it was 20 mm; in experiment [4] it was 10 mm. The minimum inhibitory concentration (MIC) was 0.5 µg/mL (≈ 1.35 µM) in experiment [8], 0.12 µg/mL (≈ 0.325 µM) in experiment [5], 0.25 µg/mL (≈ 0.677 µM) in experiment [6] and 0.5 µg/mL (≈ 1.35 µM) in experiment [7]. Besides, the inhibition zone (IZ) in experiment [3] stood at 30 mm.

As for `CCN(CC)CCC(C)COc1c(Br)cc(Br)c2cccnc12` (centres undefined), the “diameter of the inhibition zone (DIZ)” value in experiment [1] is on record as 20 mm; in experiment [2], 0 mm; in experiment [4], 7 mm. In experiment [3], this compound showed an inhibition zone (IZ) of 28 mm. For the same compound, the minimal inhibitory concentration (MIC) in experiment [5] amounted to 0.5 µg/mL (≈ 1.13 µM); in experiment [6], 0.25 µg/mL (≈ 0.563 µM); in experiment [7], 2 µg/mL (≈ 4.5 µM).

`CCN(CC)CCCCOc1c(I)cc(Cl)c2cccnc12`: the “diameter of the inhibition zone (DIZ)” value in experiment [1] is reported as 0 mm; in experiment [2] it was 0 mm; in experiment [4] it was 7 mm. Besides, the inhibition zone (IZ) in experiment [3] turned out to be 14 mm.

The record behind these values is ChEMBL document CHEMBL2406985, “Evaluation of (4-aminobutyloxy)quinolines as a novel class of antifungal agents” (2013).
